Measurements published in paper PMC3755622 (Archives of biochemistry and biophysics, 2013).
Blank lines part the entries; values can stand above or below the compound they belong to.

Columns and labels:
Format in all cases: biochemical, Prunus dulcis
[1] = test system: sweet almond β-glucosidase; test: KM as Ki from inhibition of pNPG hydrolysis at […] nm; details: pH 6.3, 0.01 M MES, 0.01 M NaCl, 4.6% v/v DMSO, 25°C; kcat calculated from kcat/KM and KM
[2] = test system: sweet almond β-glucosidase; test: initial velocity, stopped assay, glucose by hexokinase / G6PDH; details: pH 6.3, 0.01 M MES, 0.01 M NaCl, 4.6% v/v DMSO, 25°C, H2O
How it was run: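 Chromatographically purified almond enzyme (65 kD), diluted from stock in 0.01 M MES/0.01 M NaCl pH 6.3, added to about 2 μg/mL to start the reaction at 25.0 °C. Thioglucoside substrate came from DMSO stock. Aliquots were withdrawn and glucose measured by coupled yeast hexokinase/L. mesenteroides G6PDH (10 mM ATP, 5 mM MgSO4, 1 mM NAD+, pH 7.5), reading NADH at 340 nm. Km came from non-linear Michaelis-Menten fit.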

[3] = target: sweet almond β-glucosidase; test: inhibition of pNPG hydrolysis, p-nitrophenolate at […] nm; details: pNPG about 0.1 mM, pH 6.3, 25°C; not detectably hydrolysed
[4] = test system: sweet almond β-glucosidase; test: p-nitrophenolate absorbance at […] nm; details: pH 6.3, 0.01 M MES, 0.01 M NaCl, 4.6% v/v DMSO, 25°C

Compound: Cn1c(S[C@@H]2O[C@H](CO)[C@@H](O)[C@H](O)[C@H]2O)nc2ccccc21 [GlcS(N-Me)Biz, 1'-methylbenzimidazol-2'-yl 1-thio-β-D-glucopyranoside]
Km [1]: 47000 µM

Compound: OC[C@H]1O[C@@H](Sc2nc3ccccc3[nH]2)[C@H](O)[C@@H](O)[C@@H]1O [GlcSBiz, 2'-benzimidazolyl 1-thio-β-D-glucopyranoside]
Km [2]: 2500 µM

Compound: OC[C@H]1O[C@@H](Sc2nc3ccccc3o2)[C@H](O)[C@@H](O)[C@@H]1O [GlcSBox, 2-benzoxazolyl 1-thio β-D-glucopyranoside]
Km [1]: 2700 µM

The next lines start with the values.

Ki [3]: 8.7 mM
Compound: OC[C@H]1O[C@@H](SC2=NCCS2)[C@H](O)[C@@H](O)[C@@H]1O [GlcSTaz, 2-thiazolinyl1-thio-β-D-glucopyranoside]

Km [4]: 2500 µM
Compound: O=[N+]([O-])c1ccc(O[C@@H]2O[C@H](CO)[C@@H](O)[C@H](O)[C@H]2O)cc1 [pNPG, p-nitrophenyl β-D-glucopyranoside]
